Test results as given in ChEMBL document CHEMBL3259808, “Optimization of antitrypanosomatid agents: identification of nonmutagenic drug candidates with in vivo activity” (J Med Chem, 2014).
One block for each molecule: values may come before it. Activity calls are given as the source filed them. The rule behind the calls is not given here.

Columns and labels:
Salmonella typhimurium [1] = assay: Mutagenic activity in Salmonella typhimurium TA100 at 0.06 to 5 ug/plate by Ames test in presence of mouse liver S9 fraction; type: toxicity, organism-based; details: salmonella enterica subsp. enterica serovar typhimurium
In short: (§1)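 Plate-incorporation Ames test on minimal glucose agar with 500 μL Aroclor-treated mouse liver S9 added. DMSO solutions were tested at five consecutive 3-fold dilutions from the highest non-toxic dose, in triplicate, with a DMSO negative control. Revertants were counted manually; a compound was scored mutagenic when revertants were at least twice the negative control for two or more consecutive doses.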

Salmonella typhimurium [2] = assay: Mutagenic activity in Salmonella typhimurium TA98 at 3.1 to 250 ug/plate by Ames test; type: toxicity, organism-based; details: salmonella enterica subsp. enterica serovar typhimurium
In short: (§2)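 Ames plate-incorporation assay with S. typhimurium TA98 in Vogel-Bonner E minimal glucose agar. Toxicity toward the bacteria was checked first. DMSO solutions were run in triplicate at five consecutive third-dilutions, starting at the highest non-toxic dose. Positive controls were 4-nitro-o-phenylenediamine (20.0 μg/plate) and 2-aminofluorene (10.0 μg/plate); DMSO was the negative control. Revertants were counted manually. A compound was called mutagenic when revertants were at least twice the negative control at two or more consecutive doses.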

Salmonella typhimurium [3] = assay: Mutagenic activity in Salmonella typhimurium TA1537 at 0.06 to 5 ug/plate by Ames test in presence of mouse liver S9 fraction; type: toxicity, organism-based; details: salmonella enterica subsp. enterica serovar typhimurium; in short: as §1
[4] = Stability of the compound in aqueous solution assessed as compound remaining at 1 mM at pH 6 after 1 hr by TLC analysis; type: physicochemical; details: aqueous solution, pH 6; read-out: Stability
In short: (§3)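 DMSO stocks diluted to final 1 mM in KCl·HCl pH 1.0, citrate pH 6.0, Tris·HCl pH 7.4 or borax·HCl pH 9.0 buffer. Incubated 1 h at 37 °C, then ethyl acetate extracts checked by TLC for decomposition products.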

Salmonella typhimurium [5] = assay: Mutagenic activity in Salmonella typhimurium TA1537 at 0.06 to 5 ug/plate by Ames test; type: toxicity, organism-based; details: salmonella enterica subsp. enterica serovar typhimurium
In short: (§4)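 Direct plate incubation on minimal glucose agar (Vogel-Bonner E). Compound toxicity to the bacteria was checked first. DMSO solutions were tested at five consecutive 3-fold dilutions, starting from the highest non-toxic dose, in triplicate, without metabolic activation. DMSO served as negative control. Revertants were counted manually; mutagenic = revertants at least double the negative control at two or more consecutive doses.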

Trypanosoma cruzi [6] = assay: Antitrypanosomal activity against Trypanosoma cruzi Sylvio X-10 amastigotes infected in African green monkey Vero cells assessed as eradication of amastigotes after 5 days by Giemsa staining-based assay; type: functional, organism-based; details: Sylvio X-10, Vero, 120 h
In short: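 VERO cells in RPMI 1640 with 10% hiFCS were allowed to adhere for 24 h at 37 °C in 5% CO₂, then infected with tissue-derived trypomastigotes at 10:1. Free parasites were washed off after 24 h, and cultures were treated at five compound doses (text gives 72 h / 5 days). Cultures were methanol-fixed and Giemsa-stained, and infected cells were counted among 300. Quadruplicates were run in three independent experiments. IC50/IC90 were obtained by sigmoidal regression.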

Trypanosoma cruzi [7] = assay: Antitrypanosomal activity against Trypanosoma cruzi Dm 28c epimastigotes assessed as growth inhibition after 5 days; type: functional, organism-based; details: 120 h
Salmonella typhimurium [8] = assay: Mutagenic activity in Salmonella typhimurium TA102 at 0.06 to 5 ug/plate by Ames test; type: toxicity, organism-based; details: salmonella enterica subsp. enterica serovar typhimurium; in short: as §4
[9] = Stability of the compound in eumulgin HRE 40, sodium oleate, soya phosphatidylcholine, cholesterol, and phosphate buffer at pH 7.4 at 4 degC; type: physicochemical
In short: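 Storage stability of the compound in vehicle V2, a microemulsion of surfactant (Eumulgin HRE 40/sodium oleate/soya phosphatidylcholine, 10%), cholesterol oil phase (10%) and pH 7.4 phosphate buffer (80%), followed over 1 week at 4 °C.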

[10] = Stability of the compound in aqueous solution assessed as compound remaining at 1 mM at pH 9 after 1 hr by TLC analysis; type: physicochemical; details: aqueous solution, pH 9; read-out: Stability; in short: as §3
Salmonella typhimurium [11] = assay: Mutagenic activity in Salmonella typhimurium TA1535 at 0.06 to 5 ug/plate by Ames test in presence of mouse liver S9 fraction; type: toxicity, organism-based; details: salmonella enterica subsp. enterica serovar typhimurium; in short: as §1
Trypanosoma cruzi [12] = assay: Antitrypanosomal activity against Trypanosoma cruzi Sylvio X-10 amastigotes infected in African green monkey Vero cells assessed as eradication of amastigotes at 5 uM after 5 days by optical microscopic analysis; type: functional, organism-based; details: in the assay text read “after 72 hrs” for “after 5 days”
In short: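 VERO cells infected with Sylvio X-10 parasites were treated with 5 μM compound and examined by optic microscopy after 72 h of incubation for intracellular amastigotes and trypomastigotes.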

[13] = Selectivity index, ratio of IC50 for mouse J774.1 cells to IC50 for Trypanosoma cruzi Sylvio X-10 amastigotes; type: toxicity; details: read-out: Ratio IC50
In short: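 J774.1 macrophages grown in DMEM with 10% heat-inactivated FCS and allowed to attach 48 h, then exposed 48 h at 37 °C to 12.5–400.0 μM. Triplicates. MTT 0.1 mg/mL for 3 h, read at 560 nm; IC50 by linear regression against the solvent control. SI = IC50 J774.1 / parasite IC50 (Sylvio X-10 amastigotes or Tulahuen 2 epimastigotes, the latter measured by A600 growth inhibition at day 5).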

[14] = Selectivity index, ratio of IC50 for African green monkey Vero cells to IC50 for Trypanosoma cruzi Sylvio X-10 amastigotes; type: toxicity, cell-based; details: read-out: Ratio IC50
In short: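 VERO cytotoxicity: cells exposed 48 h at 37 °C, 5% CO2 to serial dilutions from a maximum of 2000 μM (DMSO stocks; DMSO <0.1% control); growth inhibition read by MTT at 570 nm. Amastigote IC50: Sylvio X-10-infected VERO cells, five doses, infected cells counted among 300 (Giemsa), quadruplicate, three experiments, sigmoidal fit. SI = IC50 VERO / IC50 amastigote.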

Salmonella typhimurium [15] = assay: Mutagenic activity in Salmonella typhimurium TA1535 at 0.06 to 5 ug/plate by Ames test; type: toxicity, organism-based; details: salmonella enterica subsp. enterica serovar typhimurium; in short: as §4
[16] = Stability of the compound in aqueous solution assessed as compound remaining at 1 mM at pH 1 after 1 hr by TLC analysis; type: physicochemical; details: read-out: Stability; in short: as §3
Salmonella typhimurium [17] = assay: Mutagenic activity in Salmonella typhimurium TA100 at 0.06 to 5 ug/plate by Ames test; type: toxicity, organism-based; details: salmonella enterica subsp. enterica serovar typhimurium; in short: as §4
[18] = Selectivity index, ratio of IC50 for human RBC to IC50 for Trypanosoma cruzi Sylvio X-10 amastigotes
In short: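 Hemolysis: washed human erythrocytes (2% w/v in PBS) incubated 24 h at 37 °C with compound at final 50, 100 and 200 μM. Ten replicates per concentration. Hemoglobin release read at 405 nm against water lysis as 100%; amphotericin B 1.5 μM was the positive control. SI = IC50 red cells / parasite IC50 (Sylvio X-10 amastigotes or Tulahuen 2 epimastigotes).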

[19] = Stability of the compound in aqueous solution assessed as compound remaining at 1 mM at pH 7.4 after 1 hr by TLC analysis; type: physicochemical; details: aqueous solution, pH 7.4; read-out: Stability; in short: as §3
Salmonella typhimurium [20] = assay: Mutagenic activity in Salmonella typhimurium TA98 at 3.1 to 250 ug/plate by Ames test in presence of mouse liver S9 fraction; type: toxicity, organism-based; details: salmonella enterica subsp. enterica serovar typhimurium; in short: as §2
Salmonella typhimurium [21] = assay: Mutagenic activity in Salmonella typhimurium TA102 at 0.06 to 5 ug/plate by Ames test in presence of mouse liver S9 fraction; type: toxicity, organism-based; details: salmonella enterica subsp. enterica serovar typhimurium; in short: as §1
Trypanosoma cruzi [22] = assay: Antitrypanosomal activity against Trypanosoma cruzi Tulahuen 2 epimastigotes assessed as growth inhibition after 5 days; type: functional, organism-based; details: Trypanosoma cruzi, Tulahuen 2, 120 h
In short: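 Epimastigotes were grown axenically at 28 °C in BHI-tryptose with 5% FBS and seeded from a 5–7 day culture at 1 × 10⁶ cells/mL. Drug from a DMSO stock was added (final DMSO ≤0.4%; the control contained 0.4% DMSO). Duplicates were run. A600 was read at day 5, and % inhibition was calculated relative to day-0 and control readings. IC50 = concentration that halves the absorbance ratio.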

Salmonella typhimurium [23] = assay: Mutagenic activity in Salmonella typhimurium TA98 at 0.05 to 4 ug/plate by Ames test; type: toxicity, organism-based; details: salmonella enterica subsp. enterica serovar typhimurium; in short: as §2
Salmonella typhimurium [24] = assay: Mutagenic activity in Salmonella typhimurium TA98 at 0.05 to 4 ug/plate by Ames test in presence of mouse liver S9 fraction; type: toxicity, organism-based; details: salmonella enterica subsp. enterica serovar typhimurium; in short: as §2
Trypanosoma cruzi [25] = assay: Antitrypanosomal activity against Trypanosoma cruzi Sylvio X-10 amastigotes infected in African green monkey Vero cells assessed as eradication of amastigotes after 72 hrs by Giemsa staining-based assay; details: Sylvio X-10, Vero

remaining at 1 h, 1000 µM [4]: > 95%
IC50 (Trypanosoma cruzi [6]): < 0.24 µM
IC50 (Trypanosoma cruzi [7]): 4 µM
Stability [9]: Stable
remaining at 1 h, 1000 µM [10]: > 95%
remaining at 1 h, 1000 µM [16]: 90%
remaining at 1 h, 1000 µM [19]: > 95%
IC50 (Trypanosoma cruzi [22]): 3.2 µM
Compound: Br.C=CCn1c(-c2ccccc2)cs\c1=N/N=C/C=C/c1ccco1.O
Activity (Salmonella typhimurium [1]): Non-toxic
Activity (Salmonella typhimurium [2]): Non-toxic
Activity (Salmonella typhimurium [3]): Non-toxic
Activity (Salmonella typhimurium [5]): Non-toxic
Activity (Salmonella typhimurium [8]): Non-toxic
Activity (Salmonella typhimurium [11]): Non-toxic
Activity (Trypanosoma cruzi [12]): Active
selectivity ratio [13]: > 120
selectivity ratio [14]: > 1000
Activity (Salmonella typhimurium [15]): Non-toxic
Activity (Salmonella typhimurium [17]): Non-toxic
Ratio IC50 [18]: > 196
Activity (Salmonella typhimurium [20]): Non-toxic
Activity (Salmonella typhimurium [21]): Non-toxic

IC50 (Trypanosoma cruzi [6]): 5 µM
IC90 (Trypanosoma cruzi [25]): 15.9 µM
IC50 (Trypanosoma cruzi [22]): 12 µM
Compound: C=CCNc1nnc(-c2ccc([N+](=O)[O-])s2)s1
Activity (Salmonella typhimurium [23]): Non-toxic
Activity (Salmonella typhimurium [24]): Non-toxic
selectivity ratio [14]: 50
